From ChEMBL document CHEMBL3351600, “Sulfur, selenium and tellurium pseudopeptides: synthesis and biological evaluation” (Bioorg Med Chem, 2014)

Legend:
CAKI-1 = experiment: Growth inhibition of human CAKI-1 cells after 48 hrs; format: functional; conditions: CAKI-1, 48 h
Procedure, shortened: (§1)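 NCI-60 human tumour cell line panel screen run at the US National Cancer Institute under its standard cytotoxicity protocol. It covers leukaemia, NSCLC, colon, CNS, melanoma, ovarian, renal, prostate and breast lines. An initial single-dose test was followed by five-dose testing with 48 h compound exposure.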

[1] = Growth inhibition of human RXF393 cells after 48 hrs; format: functional; conditions: RXF 393, 48 h; procedure, shortened: as §1
[2] = Growth inhibition of human RPMI8226 cells after 48 hrs; format: functional; conditions: RPMI-8226, 48 h; procedure, shortened: as §1
T47D = experiment: Growth inhibition of human T47D cells after 48 hrs; format: functional
Procedure, shortened: (§2)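 Run by the NCI 58-cell-line screen under its standard cytotoxicity protocol. Compounds were first tested at a single dose, then at five doses. Cells were exposed to compound for 48 h.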

Staphylococcus aureus = experiment: Antimicrobial activity against Staphylococcus aureus assessed as inhibition at 20 ug/6 mm disk after 1 to 2 days by agar diffusion assay; format: functional
Procedure, shortened: (§3)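 Standard agar diffusion: 6-mm paper disks loaded with 20 µg of compound were placed on inoculated plates. Inhibition-zone diameter (mm) was read after 1 and 2 days of growth.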

SF-268 = experiment: Growth inhibition of human SF268 cells after 48 hrs; format: functional; conditions: SF-268, 48 h; procedure, shortened: as §1
KM12 = experiment: Growth inhibition of human KM12 cells after 48 hrs; format: functional; conditions: KM12, 48 h; procedure, shortened: as §1
Escherichia coli = experiment: Antimicrobial activity against Escherichia coli tolC assessed as inhibition at 20 ug/6 mm disk after 1 to 2 days by agar diffusion assay; format: functional; procedure, shortened: as §3
[3] = Octanol-water partition coefficient, log P of the compound by HPLC analysis; format: physicochemical
Procedure, shortened: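 Lipophilicity was measured by reversed-phase HPLC on a Nucleosil C18 column with isocratic water/methanol (3:1) at 0.5 ml/min and UV detection at 230 and 245 nm. Dead time was set with thiourea (t0 0.728 min). Retention factor was k = (tR − t0)/t0, and log P came from a calibration against at least six reference compounds.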

[4] = Growth inhibition of human SF539 cells after 48 hrs; format: functional; conditions: SF-539, 48 h; procedure, shortened: as §1
SK-MEL-5 = experiment: Growth inhibition of human SK-MEL-5 cells after 48 hrs; format: functional; conditions: SK-MEL-5, 48 h; procedure, shortened: as §2
Saccharomyces cerevisiae = experiment: Antimicrobial activity against Saccharomyces cerevisiae assessed as inhibition at 20 ug/6 mm disk after 1 to 2 days by agar diffusion assay; format: functional; procedure, shortened: as §3
MCF7 [5] = experiment: Cytotoxicity against human MCF7 cells assessed as cell viability after 24 hrs incubation by MTT assay; format: functional, cell-based; conditions: MCF7, 24 h
Procedure, shortened: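 Cell lines came from DSMZ; primary human fibroblasts served as non-cancer controls. Cells were grown in medium with 10% FCS, seeded at 50,000 cells/ml, and grown 2 days at 37 °C, 10% CO2. Serial dilutions were then added for 24 h. MTT (final 0.5 mg/ml) was added for 2 h. Formazan was pelleted, PBS-washed, dissolved in isopropanol/0.4% HCl and read at 590 nm. Two parallel experiments were run. IC50 was taken as the concentration giving 50% of untreated-control absorbance.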

[6] = Growth inhibition of human LOXIMVI cells after 48 hrs; format: functional; conditions: LOX IMVI; procedure, shortened: as §1
SNB-75 = experiment: Growth inhibition of human SNB75 cells after 48 hrs; format: functional; conditions: SNB-75, 48 h; procedure, shortened: as §2
[7] = Growth inhibition of human NCI-ADR-RES cells after 48 hrs; format: functional; procedure, shortened: as §1
SK-OV-3 = experiment: Growth inhibition of human SKOV3 cells after 48 hrs; format: functional; conditions: SK-OV-3, 48 h; procedure, shortened: as §2
Malme-3M = experiment: Growth inhibition of human MALME-3M cells after 48 hrs; format: functional; procedure, shortened: as §1
HT-29 = experiment: Growth inhibition of human HT-29 cells after 48 hrs; format: functional; conditions: HT-29, 48 h; procedure, shortened: as §1
[8] = Growth inhibition of human BT549 cells after 48 hrs; format: functional; conditions: BT-549, 48 h; procedure, shortened: as §1
[9] = Growth inhibition of human OVCAR8 cells after 48 hrs; format: functional; conditions: OVCAR-8, 48 h; procedure, shortened: as §1
[10] = Growth inhibition of human EKVX cells after 48 hrs; format: functional; procedure, shortened: as §1
[11] = Growth inhibition of human Hs 578T cells after 48 hrs; format: functional; procedure, shortened: as §1
786-0 = experiment: Growth inhibition of human 786-0 cells after 48 hrs; format: functional; conditions: 786-0, 48 h; procedure, shortened: as §1
[12] = Growth inhibition of human OVCAR4 cells after 48 hrs; format: functional; conditions: OVCAR-4, 48 h; procedure, shortened: as §1
[13] = Growth inhibition of human MOLT4 cells after 48 hrs; format: functional; conditions: MOLT-4, 48 h; procedure, shortened: as §1
SNB-19 = experiment: Growth inhibition of human SNB19 cells after 48 hrs; format: functional; conditions: SNB-19, 48 h; procedure, shortened: as §2
DU-145 = experiment: Growth inhibition of human DU145 cells after 48 hrs; format: functional; conditions: DU-145, 48 h; procedure, shortened: as §1
MCF7 [14] = experiment: Growth inhibition of human MCF7 cells after 48 hrs; format: functional; conditions: MCF7, 48 h; procedure, shortened: as §1
ACHN = experiment: Growth inhibition of human ACHN cells after 48 hrs; format: functional; procedure, shortened: as §1
SK-MEL-28 = experiment: Growth inhibition of human SK-MEL-28 cells after 48 hrs; format: functional; conditions: SK-MEL-28, 48 h; procedure, shortened: as §1
MDA-MB-435 = experiment: Growth inhibition of human MDA-MB-435 cells after 48 hrs; format: functional; conditions: MDA-MB-435, 48 h; procedure, shortened: as §1
[15] = read-out: pLC50 (the source's name) (converted)

SMILES: COc1ccc(N(CC(=O)NCCC[Te]c2ccccc2)C(=O)c2ccccc2)cc1
- GI50 (CAKI-1): 2.95 µM
- LC50 (CAKI-1): > 100 µM
- TGI (CAKI-1; read-out: pTGI (converted)): 14.8 µM
- GI50 [1]: 12 µM
- LC50 [1]: 75.9 µM
- TGI ([1]; read-out: pTGI (converted)): 30.2 µM
- GI50 [2]: 3.16 µM
- CC50 [2, 15]: > 100 µM
- TGI ([2]; read-out: pTGI (converted)): 19.1 µM
- GI50 (T47D): 3.39 µM
- LC50 (T47D): > 100 µM
- TGI (T47D; read-out: pTGI (converted)): 21.4 µM
- diameter of the inhibition zone (DIZ) (Staphylococcus aureus): 12 mm
- GI50 (SF-268): 3.16 µM
- CC50 (SF-268; [15]): 66.1 µM
- TGI (SF-268; read-out: pTGI (converted)): 10.7 µM
- GI50 (KM12): 3.16 µM
- CC50 (KM12; [15]): 46.8 µM
- TGI (KM12; read-out: pTGI (converted)): 11.7 µM
- diameter of the inhibition zone (DIZ) (Escherichia coli): 11 mm
- logP [3]: 1.72
- GI50 [4]: 2.29 µM
- CC50 [4, 15]: 28.8 µM
- TGI ([4]; read-out: pTGI (converted)): 6.03 µM
- GI50 (SK-MEL-5): 2.4 µM
- CC50 (SK-MEL-5; [15]): 24.5 µM
- TGI (SK-MEL-5; read-out: pTGI (converted)): 6.03 µM
- diameter of the inhibition zone (DIZ) (Saccharomyces cerevisiae): 0 mm
- IC50 (MCF7 [5]): 27 µM
- GI50 [6]: 3.72 µM
- LC50 [6]: 100 µM
- TGI ([6]; read-out: pTGI (converted)): 14.1 µM
- GI50 (SNB-75): 2.57 µM
- CC50 (SNB-75; [15]): 39.8 µM
- TGI (SNB-75; read-out: pTGI (converted)): 9.55 µM
- GI50 [7]: 3.24 µM
- LC50 [7]: > 100 µM
- TGI ([7]; read-out: pTGI (converted)): 10.7 µM
- GI50 (SK-OV-3): 2.57 µM
- CC50 (SK-OV-3; [15]): 35.5 µM
- TGI (SK-OV-3; read-out: pTGI (converted)): 6.03 µM
- GI50 (Malme-3M): 16.6 µM
- CC50 (Malme-3M; [15]): 72.4 µM
- TGI (Malme-3M; read-out: pTGI (converted)): 34.7 µM
- GI50 (HT-29): 3.8 µM
- CC50 (HT-29; [15]): > 100 µM
- TGI (HT-29; read-out: pTGI (converted)): > 100 µM
- GI50 [8]: 2.4 µM
- LC50 (concentration killing 50% of cells) [8]: > 100 µM
- TGI ([8]; read-out: pTGI (converted)): 8.71 µM
- GI50 [9]: 3.02 µM
- LC50 [9]: > 100 µM
- TGI ([9]; read-out: pTGI (converted)): 8.13 µM
- GI50 [10]: 4.07 µM
- CC50 [10, 15]: > 100 µM
- TGI ([10]; read-out: pTGI (converted)): 5.25 µM
- LC50 [11]: > 100 µM
- GI50 (786-0): 5.13 µM
- LC50 (786-0): 64.6 µM
- TGI (786-0; read-out: pTGI (converted)): 19.5 µM
- GI50 [12]: 12 µM
- LC50 [12]: 53.7 µM
- TGI ([12]; read-out: pTGI (converted)): 25.1 µM
- GI50 [13]: 3.55 µM
- CC50 [13, 15]: > 100 µM
- TGI ([13]; read-out: pTGI (converted)): 16.6 µM
- GI50 (SNB-19): 4.07 µM
- CC50 (SNB-19; [15]): > 100 µM
- TGI (SNB-19; read-out: pTGI (converted)): 58.9 µM
- GI50 (DU-145): 3.89 µM
- LC50 (DU-145): 64.6 µM
- TGI (DU-145; read-out: pTGI (converted)): 13.8 µM
- GI50 (MCF7 [14]): 3.16 µM
- LC50 (concentration killing 50% of cells) (MCF7 [14]): 75.9 µM
- TGI (MCF7 [14]; read-out: pTGI (converted)): 10.7 µM
- GI50 (ACHN): 3.16 µM
- LC50 (ACHN): 39.8 µM
- TGI (ACHN; read-out: pTGI (converted)): 9.55 µM
- GI50 (SK-MEL-28): 4.17 µM
- CC50 (SK-MEL-28; [15]): 45.7 µM
- TGI (SK-MEL-28; read-out: pTGI (converted)): 15.5 µM
- GI50 (MDA-MB-435): 8.13 µM
- CC50 (MDA-MB-435; [15]): > 100 µM
- TGI (MDA-MB-435; read-out: pTGI (converted)): 30.2 µM
